Measured values gathered from unrelated publications.
Protocols differ between the studies behind these lines.
Cell line: A549
Observed: cell growth or viability

Compound	assay	setting	inhibition [%]
Cn1c(=O)c(NN=C2C(=O)Nc3ccc(Br)cc32)nc2ccccc21	–	30 µM	84.9
CN1C(=O)/C(=N\NC(=O)c2cc3ccccc3[nH]2)c2cc(F)ccc21	–	30 µM	90.3
COc1cc(CNC(=O)C[C@H](C)CCC=C(C)C)ccc1OCc1cn(-c2ccc(Cl)cc2)nn1	SRB	10 µM	55
O=C(CN1C(=O)/C(=C/c2ccncc2)SC1=S)Nc1ccccc1	MTT	10 µM	25.9
CCN(CC)CCNC(=O)c1c(C)[nH]c(/C=C2\C(=O)Nc3ccc(F)cc32)c1C	–	30 µM	85.7
COc1ccccc1/C=C1\SC(=S)N(CC(=O)Nc2ccccc2)C1=O	MTT	10 µM	38.3
CN1C(=O)/C(=N\NC(=O)c2cc3ccccc3[nH]2)c2ccccc21	–	30 µM	94.9
COc1ccc(-c2nc(NN=C3C(=O)Nc4ccccc43)c3ccccc3n2)cc1OC	–	30 µM	58.6
O=C1Nc2ccc(Br)cc2/C1=N/NC(=O)c1cc2ccccc2[nH]1	–	30 µM	77
O=C(CN1C(=O)/C(=C/c2cccc(Br)c2)SC1=S)Nc1ccccc1	MTT	10 µM	25.8
COc1ccc2c(c1)/C(=N/NC(=O)c1cc3ccccc3[nH]1)C(=O)N2C	–	30 µM	97.4
COc1cc2ncnc(NN=C3C(=O)Nc4ccccc43)c2cc1OC	–	30 µM	32.9
O=C(N/N=C1\C(=O)N(c2ccccc2)c2ccccc21)c1cc2ccccc2[nH]1	–	30 µM	98.5
O=C(CN1C(=O)/C(=C/c2ccc(O)cc2)SC1=S)Nc1ccccc1	MTT	10 µM	29.6
Cc1ccc2c(c1)C(=NNc1nc3ccccc3n(C)c1=O)C(=O)N2	–	30 µM	68.8
COc1cccc(/C=C2\SC(=S)N(CC(=O)Nc3ccccc3)C2=O)c1	MTT	10 µM	25.7
COc1cc2ncnc(NN=C3C(=O)Nc4ccc(C)cc43)c2cc1OC	–	30 µM	20.5
O=C(CN1C(=O)/C(=C/c2ccccc2Cl)SC1=S)Nc1ccccc1	MTT	10 µM	20.5
COc1ccc(-c2nc(NN=C3C(=O)Nc4ccc(Cl)cc43)c3ccccc3n2)cc1OC	–	30 µM	10.9
O=C1Nc2ccccc2/C1=N/NC(=O)c1cc2ccccc2[nH]1	–	30 µM	90.9
